This note sets out measurements from ChEMBL document CHEMBL1143047, “Aminoglycoside antibiotic derivatives: preparation and evaluation of toxicity on cochlea and vestibular tissues and antimicrobial activity” (Bioorg Med Chem, 2007).

For data set [1], the species on record is Cavia porcellus. Put plainly: Ototoxicity assessed as cochlear inner cells damage in Albino guinea pig with transtympanic application in right ear relative to left ear control. In kind it is toxicity, organism-based. The arrangement: concentration or dose not given beside the values. Conditions: other. The essentials: (§1)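 Albino guinea pigs (400–600 g) screened by Preyer reflex and otoscopy, with DPOAE/BEAP thresholds up to 5 dB in both ears under ketamine 65 mg/kg. Right ear got a transtympanic sample (0.08–0.10 mL, 0.22 mmol/mL, in water or DMSO); left ear got saline or DMSO; 06 animals. Cochlear hair cells and vestibule (semicircular channels, utriculus, sacculus) scored by SEM after glutaraldehyde/osmium fixation.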

The species named for data set [2] is Cavia porcellus. Briefly: Ototoxicity assessed as cochlear outer cells damage in Albino guinea pig with transtympanic application in right ear relative to left ear control. Format: toxicity, organism-based. The arrangement: concentration or dose not given beside the values. Conditions: other. The essentials: as §1
The species named for data set [3] is Cavia porcellus. Briefly: Ototoxicity assessed as vestibular damage in Albino guinea pig with transtympanic application in right ear relative to left ear control. Format: toxicity, organism-based. Details: concentration or dose not given beside the values. Conditions: in vivo, other. The essentials: as §1
For another data set, the system named is Micrococcus luteus. Briefly: Antimicrobial activity against Micrococcus luteus ATCC 9341 at 15 mg/ml after 24 hrs by micro dilution method. In kind it is functional, organism-based. The essentials: (§2)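 Broth microdilution with about 5 × 10^4 CFU/mL per well. Compounds were dissolved in sterile water or in 10% DMSO/water and tested at 15 mg/mL in duplicate. Incubation was 24 h at 35 °C. Growth was scored qualitatively by medium turbidity (growth or no growth) against an inoculated-medium positive control and a medium-only negative control.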

Another data set concerns Staphylococcus aureus. Put plainly: Antimicrobial activity against Staphylococcus aureus ATCC 6538 at 15 mg/ml after 24 hrs by micro dilution method. Format: functional, organism-based. The procedure, abridged:
as §2

Data set [4] relates to Staphylococcus epidermidis. Briefly: Antimicrobial activity against Staphylococcus epidermidis ATCC 12228 at 15 mg/ml after 24 hrs by micro dilution method. In kind it is functional, organism-based. The procedure, abridged: as §2
For the next data set, the system named is Escherichia coli. Briefly: Antimicrobial activity against Escherichia coli ATCC 25922 at 15 mg/ml after 24 hrs by micro dilution method. In kind it is functional, organism-based. The essentials: as §2
For the next data set, the system named is Pseudomonas aeruginosa. Put plainly: Antimicrobial activity against Pseudomonas aeruginosa ATCC 27853 at 15 mg/ml after 24 hrs by micro dilution method. In kind it is functional, organism-based. The essentials:
as §2

The source made the active and inactive calls.

Turning to `CC(=O)NC[C@H]1O[C@H](O[C@@H]2[C@@H](O)[C@H](O)[C@@H](NC(C)=O)C[C@H]2NC(C)=O)[C@H](NC(C)=O)[C@@H](O)[C@@H]1O`, the Activity in the data set filed under Cavia porcellus [1], in the data set filed under Cavia porcellus [2] and in the data set filed under Cavia porcellus [3] was 0% each time. The outcome (in the data set on Micrococcus luteus; in the data set on Staphylococcus aureus; in data set [4]; with Escherichia coli) was Active. Further, the result in the data set with Pseudomonas aeruginosa was inactive.
`O=C(NC[C@H]1O[C@H](O[C@@H]2[C@@H](O)[C@H](O)[C@@H](NC(=O)OCc3ccccc3)C[C@H]2NC(=O)OCc2ccccc2)[C@H](NC(=O)OCc2ccccc2)[C@@H](O)[C@@H]1O)OCc1ccccc1`: the values for the Activity in the data set filed under Cavia porcellus [1], in the data set listed under Cavia porcellus [2] and in the data set listed under Cavia porcellus [3] were 0%, 100% and 0%, respectively.
Regarding `COc1ccc(/C=N\[C@H]2[C@@H](O[C@@H]3[C@@H](O)[C@H](O)[C@@H](/N=C/c4ccc(OC)cc4)C[C@H]3/N=C/c3ccc(OC)cc3)O[C@H](C/N=C/c3ccc(OC)cc3)[C@@H](O)[C@@H]2O)cc1`, the Activity in the data set filed under Cavia porcellus [1] came out at 100%; in the data set filed under Cavia porcellus [2] it was 0%; in the data set filed under Cavia porcellus [3], 0%.
As to `COC(=O)NC[C@H]1O[C@H](O[C@@H]2[C@@H](O)[C@H](O)[C@@H](NC(=O)OC)C[C@H]2NC(=O)OC)[C@H](NC(=O)OC)[C@@H](O)[C@@H]1O`, the Activity in the data set listed under Cavia porcellus [1], in the data set filed under Cavia porcellus [2] and in the data set listed under Cavia porcellus [3] was 0% each time.
For `NC[C@H]1O[C@H](O[C@H]2[C@H](O)[C@@H](O)[C@H](N)C[C@@H]2N)[C@H](N)[C@@H](O)[C@@H]1O` [NEAMINE], the Activity in the data set listed under Cavia porcellus [1] came out at 0%; in the data set filed under Cavia porcellus [2] it was 100%; in the data set listed under Cavia porcellus [3], 100%. Besides, the result (in the data set on Micrococcus luteus; in the data set with Staphylococcus aureus; in data set [4]; with Escherichia coli; with Pseudomonas aeruginosa) was Active.
`NC[C@@H]1O[C@H](O[C@H]2[C@@H](O)[C@H](O[C@@H]3[C@@H](O)[C@H](N)C[C@H](N)[C@H]3O[C@H]3O[C@H](CN)[C@@H](O)[C@H](O)[C@H]3N)O[C@@H]2CO)[C@H](N)[C@@H](O)[C@@H]1O` [FRAMYCETIN]: the Activity is given as 0% in the data set filed under Cavia porcellus [1], 100% in the data set listed under Cavia porcellus [2] and 50% in the data set listed under Cavia porcellus [3]. The outcome (in the data set on Micrococcus luteus; with Staphylococcus aureus; in data set [4]; in the data set with Escherichia coli; in the data set on Pseudomonas aeruginosa) was Active.
`N[C@@H]1C[C@H](N)[C@@H](O)[C@H](O)[C@H]1O`: the Activity in the data set listed under Cavia porcellus [1], in the data set listed under Cavia porcellus [2] and in the data set filed under Cavia porcellus [3] was 0% in each case. The result in the data set with Micrococcus luteus was Active. For the same compound, the result (in the data set with Staphylococcus aureus; in data set [4]; in the data set with Escherichia coli; in the data set on Pseudomonas aeruginosa) was inactive.
As for `COC1OC[C@@H](O)[C@@H](O[C@H]2O[C@@H](CN)[C@@H](O)[C@H](O)[C@H]2N)[C@H]1O` (some centres undefined) [METHYL-NEOBIOSAMINIDE B], the figures for the Activity in the data set filed under Cavia porcellus [1], in the data set filed under Cavia porcellus [2] and in the data set filed under Cavia porcellus [3] were 0%, 0% and 100%, respectively. For the same compound, the outcome (in the data set on Micrococcus luteus; with Staphylococcus aureus; in data set [4]; in the data set with Escherichia coli; in the data set on Pseudomonas aeruginosa) was Active.
